This is an account of results in ChEMBL document CHEMBL4145683, “Total Synthesis and Structure-Activity Relationships Study of Odilorhabdins, a New Class of Peptides Showing Potent Antibacterial Activity” (J Med Chem, 2018).

Values after ≈ are worked out from the molar mass of the structure shown. Active and inactive are the calls of the source. The calls are words filed in the database; no cut-off is given here.

In test [1] the test system is Klebsiella pneumoniae. The test is described as follows: Antimicrobial activity against Klebsiella pneumoniae ATCC 13883 by broth microdilution method. It counts as functional. Put shortly:
(§1)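 Broth microdilution MIC per CLSI M07-A10, with inoculum prepared by direct colony suspension. Reference strains were from ATCC and NCTC.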
Background: Dilution methods test growth across graded concentrations, often in twofold steps.

For test [2], the system named is Klebsiella pneumoniae. Kind of test: Antimicrobial activity against Klebsiella pneumoniae NCTC 13438 by broth microdilution method. Type of test: functional. Put shortly:
as §1

In test [3] the test system is Klebsiella pneumoniae. The test is described as follows: Antimicrobial activity against Klebsiella pneumoniae ATCC BAA-1905 by broth microdilution method. Type of test: functional. Put shortly:
as §1

Test [4] concerns Escherichia coli. The test is described as follows: microbe, parasite or virus in culture. The settings on record: ATCC 25922.
Test [5] has as its system Klebsiella pneumoniae. Kind of test: Antimicrobial activity against Klebsiella pneumoniae ATCC BAA-2472 by broth microdilution method. It counts as functional. In outline:
as §1

In test [6] the test system is Klebsiella pneumoniae. Kind of test: Antimicrobial activity against Klebsiella pneumoniae ATCC BAA-1904 by broth microdilution method. Type of test: functional. In outline: as §1
The test system of test [7] is Klebsiella pneumoniae. The test is described as follows: Antimicrobial activity against Klebsiella pneumoniae ATCC BAA-2146 by broth microdilution method. Type of test: functional. Put shortly: as §1
The test system of test [8] is Escherichia coli. Kind of test: Antimicrobial activity against Escherichia coli ATCC BAA-2469 by broth microdilution method. It counts as functional. In outline: as §1
The test system of test [9] is Klebsiella pneumoniae. Kind of test: Antimicrobial activity against Klebsiella pneumoniae NCTC 13439 by broth microdilution method. Type of test: functional. Put shortly:
as §1

In test [10] the test system is Escherichia coli. Kind of test: Antimicrobial activity against Escherichia coli ATCC BAA-2340 by broth microdilution method. Type of test: functional. In outline:
as §1

Test [11] has as its system Escherichia coli. The test is described as follows: Antimicrobial activity against Escherichia coli ATCC BAA-2452 by broth microdilution method. Type of test: functional. Put shortly:
as §1

Test [12] relates to Klebsiella pneumoniae. The test is described as follows: Antimicrobial activity against Klebsiella pneumoniae ATCC 43816 by broth microdilution method. Type of test: functional. The note with it: Klebsiella pneumoniae, ATCC 43816; read-out: MIC. Put shortly:
as §1

Test [13] has as its system Klebsiella pneumoniae. Kind of test: Antimicrobial activity against Klebsiella pneumoniae NCTC 13443 by broth microdilution method. Type of test: functional. In outline:
as §1

The subject of test [14] is Klebsiella pneumoniae. The test is described as follows: Antimicrobial activity against Klebsiella pneumoniae ATCC 13883 infected in neutropenic mouse pulmonary infection model assessed as reduction in lung bacterial load at 30 mg/kg, iv dosed 1 hr post infection and measured 8 hrs post infection relative to untreated control. Type of test: functional, organism-based. Put shortly: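 Neutropenia induced by intraperitoneal cyclophosphamide (150 mg/kg day 4, 100 mg/kg day 1 before infection); intranasal infection at 2 × 10^6 CFU/mouse. Single iv dose at 10 mL/kg given 1 h post-infection. An untreated group was sacrificed at 1 h for baseline burden. At 8 h, lungs were homogenized, serially diluted and plated on TSA for CFU. Comparison versus vehicle by one-way ANOVA with Dunnett's test.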

The test system of test [15] is Klebsiella pneumoniae. Kind of test: Antimicrobial activity against Klebsiella pneumoniae NCTC 13442 by broth microdilution method. Type of test: functional. In outline:
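CLSI broth microdilution with direct colony suspension inoculum, per CLSI M07-A10. Reference strain taken from the NCTC collection.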

Test [16] relates to Klebsiella pneumoniae. Kind of test: Antimicrobial activity against Klebsiella pneumoniae ATCC BAA-2473 by broth microdilution method. Type of test: functional. In outline:
as §1

The subject of test [17] is Klebsiella pneumoniae. The test is described as follows: Antimicrobial activity against Klebsiella pneumoniae ATCC 13883 infected in neutropenic mouse pulmonary infection model assessed as reduction in lung bacterial load at 40 mg/kg, sc dosed 1 hr post infection and measured 8 hrs post infection relative to untreated control. Type of test: functional. Put shortly:
(§2)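 Mice were acclimatized for 5 days and made neutropenic with intraperitoneal cyclophosphamide (150 mg/kg on day 4, 100 mg/kg on day 1 pre-infection). They were infected intranasally with 2 × 10^6 CFU/mouse. At 1 h, a single SC dose was given in 10 mL/kg (6 mice/dose). […] A pretreatment group was sampled at 1 h. At 8 h, lungs were homogenized and plated on TSA for CFU. Analysis was one-way ANOVA with Dunnett's test vs vehicle.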

The subject of test [18] is Klebsiella pneumoniae. The test is described as follows: Antimicrobial activity against Klebsiella pneumoniae ATCC 13883 infected in neutropenic mouse pulmonary infection model assessed as reduction in lung bacterial load at 80 mg/kg, sc dosed 1 hr post infection and measured 8 hrs post infection relative to untreated control. It counts as functional. In outline:
as §2

`O=C(O)c1cn(C2CC2)c2cc(N3CCNCC3)c(F)cc2c1=O` [CIPROFLOXACIN]: the MIC against Klebsiella pneumoniae [1] is 0.5 µg/mL (≈ 1.51 µM); in the test on Klebsiella pneumoniae [2] it was more than 64 µg/mL; in the test on Klebsiella pneumoniae [3], more than 64 µg/mL; in the test on Escherichia coli [4] it was less than 0.25 µg/mL; against Klebsiella pneumoniae [5] it was more than 64 µg/mL; with Klebsiella pneumoniae [6], 0.5 µg/mL (≈ 1.51 µM). The MIC was more than 64 µg/mL against Klebsiella pneumoniae [7]; more than 64 µg/mL with Escherichia coli [8]; 32 µg/mL (≈ 96.6 µM) against Klebsiella pneumoniae [9]; more than 64 µg/mL with Escherichia coli [10]; less than 0.125 µg/mL in the test on Escherichia coli [11]; not above 0.125 µg/mL in the test on Klebsiella pneumoniae [12]. Moreover, the MIC against Klebsiella pneumoniae [13] is more than 64 µg/mL; against Klebsiella pneumoniae [15] it was 8 µg/mL (≈ 24.1 µM); with Klebsiella pneumoniae [16] it was more than 64 µg/mL. The outcome in the test on Klebsiella pneumoniae [14] was Active.
For `C[C@H](NC(=O)[C@@H](NC(=O)[C@@H](N)CCCCN)[C@@H](O)CN)C(=O)NCC(=O)N[C@H](CCCN)C(=O)N1CCC[C@H]1C(=O)N[C@@H](Cc1cnc[nH]1)C(=O)N[C@@H](CCCCN)C(=O)N/C(=C\CCNC(=N)N)C(=O)O.Cl`, the results for the Activity in the test with Klebsiella pneumoniae [17] and with Klebsiella pneumoniae [18] were 2 log10CFU/ml and 3 log10CFU/ml, respectively.
